# Screening results (PubChem BioAssay)
# TAAR1 agonist: human TAAR1 agonists, primary screen, Fluo-8 calcium fluorescence, CHO RD-HGA16 cells. Trace amine-associated receptor 1 (Homo sapiens), Q96RJ0. vehicle wells 0%, saturating PEA agonist 100%. activation, % at 3 µM. 360,000 compounds, 0.99% hits;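 active = activation above the mean activation of all test compounds in the run plus 3 SD, cut at about 38% in these data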
#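 System: CHO-derived RD-HGA16 cells with stable Gα16 and human TAAR1. Times: 17-24 h plating, Fluo-8 75 min 37 °C, 30 min RT. Measured by: calcium-sensitive Fluo-8 signal, excitation 470-495, emission 515-575 nm. Read-out basis: % activation relative to PEA EC100 response. Control set: DMSO and PEA EC100. Repeats: no replicates (n 1).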
# TAAR1 antagonist: human TAAR1 antagonists, primary screen, Fluo-8 calcium fluorescence, CHO RD-HGA16 cells; inhibition, % at 3 µM; AID 624466, 2012; Trace amine-associated receptor 1 (Homo sapiens), Q96RJ0; antagonist; 360,000 compounds, 1.5% hits;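 active = inhibition above a per-plate cutoff, the mean inhibition of test compounds on that plate plus 3 SD, cut at about 49% in these data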;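 also: 0% = DMSO plus EC80 beta-PEA response and 100% = DMSO alone without agonist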
#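 Test system: RD-HGA16 CHO cells with stable hTAAR1 and Gα16 / Probe or stimulus: EC80 β-phenethylamine stimulus / Times: seeding 17-24 h prior, 75-min 37 °C, 30-min RT dye loading / Detection: Fluo-8 calcium-sensitive fluorescence / Read-out basis: % inhibition scaled between DMSO and EC80 PEA controls / Repeats: singlicate, one well per test compound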
# OX1R antag-1: antagonists of human orexin 1 receptor (OX1R) | Orexin/Hypocretin receptor type 1 (Homo sapiens), O43613 | OX1R-expressing cells, FRET antagonist read-out | inhibition, % at 6.6 µM | 330,000 compounds, 1.8% hits; in the data active = inhibition mostly above about 38%, no sharp cut-off; inactive = mostly below about 40%;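 also: 0% = agonist challenge alone and 100% = reference antagonist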
# Target sequence (O43613 whole entry, looked up): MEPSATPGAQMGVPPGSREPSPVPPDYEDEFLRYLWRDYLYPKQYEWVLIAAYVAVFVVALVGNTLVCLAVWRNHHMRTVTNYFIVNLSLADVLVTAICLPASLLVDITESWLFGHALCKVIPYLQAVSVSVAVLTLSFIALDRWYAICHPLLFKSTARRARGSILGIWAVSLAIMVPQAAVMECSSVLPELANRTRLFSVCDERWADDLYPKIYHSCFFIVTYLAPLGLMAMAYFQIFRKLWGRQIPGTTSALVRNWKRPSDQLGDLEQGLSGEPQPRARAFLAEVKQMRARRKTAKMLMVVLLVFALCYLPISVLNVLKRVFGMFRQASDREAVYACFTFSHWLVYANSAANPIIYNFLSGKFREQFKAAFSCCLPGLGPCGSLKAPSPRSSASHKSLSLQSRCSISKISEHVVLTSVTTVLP
# CHO parental Ca: ATP-evoked calcium signal inhibitors, parental CHO, primary screen, counter-screen for OX1R antagonist project, cell-based, fluorescence, Fluo-8 calcium dye; parental CHO-K1, ATP-induced calcium, Fluo-8 fluorescence; inhibition, % at 5.6 µM; 330,000 compounds, 0.63% hits;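 active = inhibition above that plate's mean sample inhibition plus 3 SD, cut at about 26% in these data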;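 also: 0% = ATP-challenged DMSO wells and 100% = DMSO wells without ATP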
#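 Material – parental CHO cells · Reagent – ATP stimulus · Compound – single nominal dose of 5.6 µM per compound · Detection – Fluo-8 fluorescence · Read-out basis – percent inhibition of calcium signal · Controls – ATP-challenged DMSO wells low, unchallenged DMSO wells high · Repeats – no replicates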
# GalR3 antagonist: GalR3 antagonists in HEK293 cells, primary screen, cell-based, fluorescence readout. Galanin receptor type 3 (Homo sapiens), O60755. HEK293 GalR3-CNG cAMP membrane potential fluorescence; galR3 body fused to GalR1 C-terminus. inhibition, % at 3 µM. 360,000 compounds, 0.44% hits;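 active = inhibition above the screen-wide average plus 3 SD, cut at about 13% in these data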;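 also: forskolin and galanin both at EC90 stimulate the cells; cAMP rise reported by CNG channel membrane potential dye signal; 0% = forskolin plus galanin with DMSO and 100% = forskolin alone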
# Target sequence (O60755 1-299 limits assumed): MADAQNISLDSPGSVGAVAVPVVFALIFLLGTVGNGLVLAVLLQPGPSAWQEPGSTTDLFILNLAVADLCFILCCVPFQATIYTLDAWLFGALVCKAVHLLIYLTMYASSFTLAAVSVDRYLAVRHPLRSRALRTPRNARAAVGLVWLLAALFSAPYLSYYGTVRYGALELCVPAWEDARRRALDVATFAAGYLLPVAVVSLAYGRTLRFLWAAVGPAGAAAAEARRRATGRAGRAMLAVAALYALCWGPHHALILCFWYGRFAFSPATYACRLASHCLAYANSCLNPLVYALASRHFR
# OX1R antag-2: OX1R (HCRTR1) antagonists, primary screen, fluorescence, CHO/OX1R cells, Fluo-8 calcium, orexin A. Orexin/Hypocretin receptor type 1 (Homo sapiens), O43613. Fluo-8 calcium fluorescence. 330,000 compounds, 0.43% hits. inhibition, % at 5 µM. AID 434989, 2010;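 active = inhibition above its plate's threshold, mean inhibition of all tested compounds on the plate plus 3 SD, cut at about 37% in these data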;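 also: 0% = orexin A challenge wells and 100% = SB-334867-A antagonist wells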
# TAAR1 nonsel count: nonselective antagonists in TAAR1 counter-screen cells, counter-screen for hTAAR1 antagonist project, cell-based, fluorescence, calcium; shares compounds with TAAR1 antagonist; counterscreen cell line, antagonist mode; inhibition, % at 3 µM; 2,400 compounds, 77% hits; AID 651780, 2012; in the data active = inhibition above about 22%;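 also: CHO-Ga16 host cells stimulated with ATP at an EC80 level; 0% = agonist EC80 plus vehicle and 100% = vehicle without agonist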
# TAAR1 ant conf: human TAAR1 antagonists, retest of hits, confirmation, cell-based, fluorescence; shares compounds with TAAR1 antagonist; TAAR1-expressing cells, fluorescence antagonist read-out; inhibition, % at 3 µM; 2,400 compounds, 40% hits; in the data active = inhibition above about 49%;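 also: CHO-Ga16 host cells challenged with agonist PEA near its EC80; 0% = agonist at EC80 plus vehicle and 100% = vehicle with no agonist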
# Ga16 ag counter: calcium activation in Ga16-expressing cells, counter-screen for TAAR1 antagonist project, cell-based, fluorescence. shares compounds with TAAR1 antagonist. agonist counterscreen. activation, % at 3 µM. 2,400 compounds, 18% hits; in the data active = activation above about 12%;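 also: 0% = vehicle wells and 100% = saturating stimulus response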
# TAAR1 ag count: TAAR1 activation by candidate antagonists – cell-based, fluorescence, counter-screen for TAAR1 antagonist project. shares compounds with TAAR1 antagonist. hTAAR1 cell line, agonist mode. activation, % at 3 µM. 2,400 compounds, 2% hits. AID 651955, 2012; in the data active = activation above about 37%;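 also: CHO cells stably expressing TAAR1 with calcium dye readout; 0% = DMSO vehicle and 100% = full agonist response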
# * marks the source's active call; other numbers are inactive results; · = no result given. Rows were chosen to be rich in hits. Some 4.3% of all compounds tested hit in one or more screens of this group.
SMILES,TAAR1 agonist,TAAR1 antagonist,OX1R antag-1,CHO parental Ca,GalR3 antagonist,OX1R antag-2,TAAR1 nonsel count,TAAR1 ant conf,Ga16 ag counter,TAAR1 ag count
Cc1ccc(CNC(=O)C2COc3ccccc3O2)cc1 (configuration not stated),1,-16,5,-4,-6,-8,·,·,·,·
O=C(COc1ccccc1-c1ccccc1)NCCN1C(=O)S/C(=C\c2cccnc2)C1=O,11,70*,15,-20,-3,3,39*,46,12*,9
CC1(c2ccc(OC(F)F)cc2)NC(=O)N(CC(=O)Nc2ccc(S(N)(=O)=O)cc2)C1=O (configuration not stated),8,-4,5,-6,-8,-5,·,·,·,·
Cc1ccc(C)c(OCCC(=O)OCC(=O)Nc2ccc(C)c(S(=O)(=O)N3CCCCC3)c2)c1,6,53*,6,-14,-4,-18,39*,44,7,8
CCCCNC(=S)Nc1ccc(Cl)cc1,9,9,16,5,2,3,·,·,·,·
CC(=O)N1CCN(c2ccc(NC(=O)c3ccc(C(C)(C)C)cc3)cc2)CC1,27,62*,0,-2,-2,6,29*,46,9,10
COc1ccccc1-c1cccc(-c2nc(C(=O)Nc3nccs3)cc3c2[C@H](CCO)N(C(C)=O)C3)c1,7,71*,·,·,-7,·,30*,51*,7,5
Cc1ccc2nc(-c3cccc(-c4cccc(Cl)c4)c3)c(NCc3ccccc3)n2c1,10,73*,27,4,0,-9,32*,33,2,3
O=C(CCS(=O)(=O)c1ccc(Cl)cc1)NCCN1C(=O)S/C(=C\c2ccccc2F)C1=O,14,71*,10,-2,3,7,38*,38,11,7
O=c1[nH]ncc(N/N=C\c2cccnc2)c1Cl,11,-16,28,-11,-6,10,·,·,·,·
O=C(NC1CCCCC1)C(c1ccnc2ccccc12)N1CCc2ccccc2C1 (configuration not stated),8,-10,·,·,-6,·,·,·,·,·
COc1cc2oc3cc(C#Cc4ccc(N)cc4)ccc3c(=O)c2cc1OC,8,52*,34,-26,6,-26,29*,35,3,7
COc1ccc(/C=N/Nc2nc(-c3ccc(C)cc3)c(NC(C)=O)s2)cc1,0,51*,11,-10,-2,-5,7,42,1,4
O=C(CN1CCN(CC(=O)Nc2ccc3c(c2)OC2(CCCCC2)O3)CC1)Nc1cccc(F)c1,11,14,·,·,-1,·,·,·,·,·
O=C(Nc1cc(Cl)ccc1Cl)c1ccc(OC(=O)c2ccco2)cc1,11,85*,8,7,-5,-4,25*,37,3,4
O=C(c1cc(-c2ccccc2O)on1)N1CCc2ccccc2C1,3,31,14,-2,2,-10,·,·,·,·
COCCOC(=O)c1c(C)oc2ccc(OC(=O)c3c(OC)cccc3OC)cc12,10,51*,29,-15,-3,-44,32*,43,6,5
Cc1ccc(C(=O)Nc2cccc(C(F)(F)F)c2)cc1Nc1ncnc2nc[nH]c12,4,52*,15,-4,-5,-13,32*,41,6,1
O=[N+]([O-])c1ccc(NNC(=S)Nc2ccccc2)cc1,·,·,30,30,·,-11,·,·,·,·
Cc1cccnc1Oc1ncccc1N,0,-35,12,-6,5,11,·,·,·,·
c1ccc(N(c2ccccc2)c2nc(-n3ccnc3)nc(-n3ccnc3)n2)cc1,34,104*,42,42*,-7,82*,56*,96*,27*,43*
Cc1cccc(Cn2c(NC3CCCC3)nc3c2c(=O)[nH]c(=O)n3C)c1,1,-2,·,·,-7,·,·,·,·,·
Cc1ccc(-c2ccccc2NC(=O)CCl)o1,7,-15,10,-3,-2,-16,·,·,·,·
CCCCNc1nc(N(C)c2ccccc2)nc(-n2ccnc2)n1,17,50*,26,-23,-4,-32,3,-5,0,0
CC[C@@]1(C(=O)OC)N[C@H](CN(C)C(=O)c2ccc(C(C)(C)C)cc2)[C@@H]2C(=O)N(Cc3ccccc3)C(=O)[C@@H]21,12,66*,7,-23,-6,-51,28*,51*,7,8
SMILES,TAAR1 agonist,TAAR1 antagonist,OX1R antag-1,CHO parental Ca,GalR3 antagonist,OX1R antag-2,TAAR1 nonsel count,TAAR1 ant conf,Ga16 ag counter,TAAR1 ag count
COc1ccc(CNC(=O)CN(Cc2ccccc2)S(=O)(=O)c2ccc(Cl)cc2)cc1,16,63*,23,-9,-1,-17,42*,65*,12*,14
Cc1cccc(COC[C@H](CC(C)C)N2CCN(C(=O)c3ccc(C(C)(C)C)cc3)CCC2=O)c1,3,63*,·,·,-3,·,30*,52*,4,10
COc1cccc(CNC(=O)[C@@H]2CCCN2C(=O)[C@H]2CCCCN2C(=O)c2ccccc2C)c1,0,10,·,·,-4,·,·,·,·,·
CCS(=O)(=O)n1nc(-c2ccccc2)cc1N,0,-18,27,6,-2,-10,·,·,·,·
COc1ccccc1NS(=O)(=O)c1c(C(=O)N2CCCC2)c(C)n(C)c1C,0,12,6,3,-1,-10,·,·,·,·
COc1cccc(C(=O)Nn2c(-c3cccs3)nc3ccccc3c2=O)c1OC,8,36,11,-11,-7,-36,·,·,·,·
